Measured values from article PMC5720355 (ACS chemical biology, 2017).

Experiments:
20S proteasome = details: read-out: EC50, enhancing 20S mediated protein degradation; cited from earlier work
[1] = molecular target: purified 20S proteasome with tau441 and GAPDH (Homo sapiens, UniProt P25787+P60900); assay: In vitro degradation of tau441; type: biochemical; details: compounds 30 μM; SDS 0.02%
Procedure, shortened: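 Pre-incubate 15nM purified human 20S proteasome with test compound or vehicle for 20 min at RT in 20mM HEPES pH 7.4, 2mM EDTA, 1mM EGTA. Add recombinant tau441 plus GAPDH (0.1μM each, final) and incubate 1 h at 37 °C. Resolve on a 4-20% tris-glycine gel and immunoblot. Quantify tau by densitometry against untreated tau control.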

[2] = test system: Glioblastoma (U87-MG) cells; assay: Tau degradation in U87MG cells, immunoblot; type: cell-based, human; details: 50 μM, 24 h, cycloheximide 20 μg/mL
[3] = molecular target: human constitutive 20S proteasome (CT-L, β5) (Homo sapiens, UniProt P25787+P60900); assay: Proteasome activity assay, 20S chymotrypsin-like; type: biochemical; details: for enhancement of 20S proteolytic (CT-L) activity, in words: CT-L peptide substrate
[4] = test system: HEK 293 cells stably expressing ODC-GFPSpark; assay: ODC-GFPSpark degradation in HEK 293T cells, immunoblot; type: cell-based, human; details: 50 μM, 24 h, cycloheximide 20 μg/mL
26S proteasome = 26S proteasome (Homo sapiens, UniProt P25787+P60900); assay: Proteasome activity assay, 26S-mediated proteolysis of CT-L peptide probe; type: biochemical
Procedure, shortened: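 Pre-incubate 1nM human 26S proteasome with test compound for 10 min at RT in 50mM Tris-HCl pH 7.5 containing 5mM MgCl2 and 2.5mM ATP. Add Suc-LLVY-AMC (10μM) and read the fluorescence increase per minute for 1 h at 37 °C (380-460nm). Express activity as fold of vehicle control.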

[5] = molecular target: human constitutive 20S proteasome (T-L, β2) (Homo sapiens, UniProt P25787+P60900); assay: Proteasome activity assay, 20S tryptic-like; type: biochemical; details: read-out: EC50, tryptic-like (T-L) activity; Boc-LRR-AMC
[6] = molecular target: purified human 20S proteasome with α-synuclein and GAPDH (Homo sapiens, UniProt P25787+P60900); assay: In vitro degradation of α-synuclein; type: biochemical
Procedure, shortened: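 Pre-incubate 15nM purified human 20S with test compound (3, 10, 30 μM) or vehicle for 20 min at RT in 20mM HEPES pH 7.4, 2mM EDTA, 1mM EGTA. Add recombinant α-synuclein and GAPDH (0.5μM each, final) and incubate 1 h at 37 °C. Immunoblot α-syn and GAPDH. Controls: reactions without 20S, and 20S pre-treated with bortezomib (3μM).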

[7] = molecular target: human constitutive 20S proteasome (Casp-L, β1) (Homo sapiens, UniProt P25787+P60900); assay: Proteasome activity assay, 20S caspase-like; type: biochemical; details: read-out: EC50, caspase-like (Casp-L) activity; Z-LLE-AMC

SMILES | rate of 20S-mediated degradation of tau compared to 20S/vehicle control [1] | tau concentrations compared to the vehicle control [2] | enhancement of 20S proteolytic (CT-L) activity, in words [3] | GFP-ODC levels compared to controls [4] | further results
CCCCC/C=C\C/C=C\C/C=C\C/C=C\CCCC(=O)Nc1ccc(O)cc1 [AM-404] | – | – | – | – | EC50 (20S proteasome): ~32 µM
CCCCCCCCCCCCOS(=O)(=O)[O-].[Na+] [SDS, sodium dodecyl sulfate] | prevents | – | – | – | –
CN(C)CCCN1c2ccccc2Sc2ccc(Cl)cc21 [chlorpromazine, reference compound] | significantly enhance | significantly reducing tau concentrations | enhanced 20S proteolytic activity | reduced GFP-ODC levels | –
CC(C)CCCN1c2ccccc2Sc2ccccc21 [compound 1] | – | modest clearance of tau | – | – | –
O=S(=O)(O)CCCCN1c2ccccc2Sc2ccccc21 [compound 2] | significantly enhance | significantly reducing tau concentrations | enhanced 20S proteolytic activity | reduced GFP-ODC levels | effect on 26S-mediated proteolysis of the CT-L peptide probe (26S proteasome): did not affect; EC50 [5]: 10 µM; rate of 20S-mediated degradation of α-syn compared to 20S/vehicle control ([6]; 3, 10 and 30 μM, concentration-dependent): significantly enhanced; α-Syn levels in the absence of 20S or with 20S pretreated with bortezomib ([6]; BTZ 3 μM): unaffected; 20S-mediated degradation of the structured protein GAPDH ([6]; any of the concentrations tested (3, 10, 30 μM)): does not enhance; EC50 [7]: 4.8 µM; fold enhancement of 20S activity ([3]; at 10 μM): ~4 fold; concentration above which 20S activity drops ([3]; concentration response up to 70 μM, CT-L substrate): > 35 µM
O=S(=O)(O)CCCN1c2ccccc2Sc2ccc(Cl)cc21 [compound 3] | – | – | no significant enhancement | – | –
